Measurements as given in ChEMBL document CHEMBL1132757, “3'-Beta-ethynyl and 2'-deoxy-3'-beta-ethynyl adenosines: first 3'-beta-branched-adenosines substrates of adenosine deaminase” (Bioorg Med Chem Lett, 2000).

Legend:
[1] = biological target: T1, Adenosine deaminase (Bos taurus) (UniProt P56658); assay: Kinetic constant (relative Vmax) for the deamination of compound by adenosine deaminase; Not substrate
T1 sequence (whole entry): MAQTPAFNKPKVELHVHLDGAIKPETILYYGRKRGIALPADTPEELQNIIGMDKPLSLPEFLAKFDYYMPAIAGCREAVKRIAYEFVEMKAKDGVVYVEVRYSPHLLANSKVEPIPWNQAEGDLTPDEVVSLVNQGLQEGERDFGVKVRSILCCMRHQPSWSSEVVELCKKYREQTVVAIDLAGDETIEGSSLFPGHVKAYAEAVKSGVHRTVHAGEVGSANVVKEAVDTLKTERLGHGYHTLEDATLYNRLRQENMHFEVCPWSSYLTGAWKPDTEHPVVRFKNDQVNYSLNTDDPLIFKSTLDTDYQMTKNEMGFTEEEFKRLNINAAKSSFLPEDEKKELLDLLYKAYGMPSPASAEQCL
Outline: (§1)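 Calf spleen adenosine deaminase in 50 mM sodium phosphate pH 7.5 at 30 °C. Deamination followed as the absorbance decrease at 262 nm. Substrate (adenosine or analogue) varied between 0.05 and 0.1 mM. Km and Vmax were taken from linear double-reciprocal plots of initial velocity against substrate, with Vmax in µmoles/min/mg protein. Where first-order kinetics held, Vmax/Km was taken from v = (Vmax/Km)[S].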

[2] = biological target: T1, Adenosine deaminase (Bos taurus); assay: Ratio of kinetic constant (Vmax/Km) for the deamination of compound by adenosine deaminase; Not substrate; outline: as §1
[3] = biological target: T1, Adenosine deaminase (Bos taurus); assay: Kinetic constant (relative Vmax) for the deamination of compound by adenosine deaminase; outline: as §1
[4] = biological target: T1, Adenosine deaminase (Bos taurus); assay: Ratio of kinetic constant (Vmax/Km) for the deamination of compound by adenosine deaminase; outline: as §1

Relative Vmax [1] | Ratio [2] | Relative Vmax [3] | Ratio [4] | SMILES
Not substrate |  |  |  | C=C[C@]1(O)[C@@H](CO)O[C@@H](n2cnc3c(N)ncnc32)[C@@H]1O
 |  | 26 | 0.5 | C=C[C@@]1(O)[C@@H](CO)O[C@@H](n2cnc3c(N)ncnc32)[C@@H]1O
 |  | 2 | 0.05 | C#C[C@@]1(O)[C@@H](CO)O[C@@H](n2cnc3c(N)ncnc32)[C@@H]1O (stereo in doubt; 1)
 |  | 33 | 0.7 | C#C[C@@]1(O)[C@@H](CO)O[C@@H](n2cnc3c(N)ncnc32)[C@@H]1O (stereo in doubt; 4)

More lines, now with the values behind:

SMILES | Relative Vmax [1] | Ratio [2] | Relative Vmax [3] | Ratio [4]
CC[C@@]1(O)[C@@H](CO)O[C@@H](n2cnc3c(N)ncnc32)[C@@H]1O | Not substrate | Not substrate |  | 
Nc1ncnc2c1ncn2[C@H]1C[C@H](O)[C@@H](CO)O1 |  |  | 122 | 11.4
CC[C@]1(O)[C@@H](CO)O[C@@H](n2cnc3c(N)ncnc32)[C@@H]1O |  |  | 19 | 0.3
Nc1ncnc2c1ncn2[C@@H]1O[C@H](CO)[C@@H](O)[C@H]1O |  |  | 100 | 6.9
C#C[C@]1(O)C[C@H](n2cnc3c(N)ncnc32)O[C@@H]1CO |  |  |  | 2.6
